# Calls of active or inactive are those of the source. The rule behind the calls is not given here.
# Key:
# [1] = tested on: H9c2; assay: Cardioprotective activity against rat H9c2 cells assessed as reduction in H2O2-induced cell death at 20 uM incubated for 24 hrs followed by H2O2 stimulation and measured after 2 hrs by MTT assay; type: functional, cell-based
# Outline: (§1)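 Serum-starved H9c2 cells in DMEM/F12 with 10% FBS were seeded at 5×10^3 cells/well and attached overnight. They were pretreated 24 h with compound at 2.5, 5, 10 or 20 µM, then exposed to 250 µM H2O2 for 2 h. MTT (4 mg/mL) ran 4 h at 37 °C, formazan was dissolved in DMSO, and OD was read at 490 nm. Viability is % of untreated control, from three independent experiments, mean ± SD.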
# [2] = tested on: H9c2; assay: Cardioprotective activity against rat H9c2 cells assessed as reduction in H2O2-induced cell death at 2.5 uM incubated for 24 hrs followed by H2O2 stimulation and measured after 2 hrs by MTT assay; type: functional, cell-based; outline: as §1
# [3] = tested on: H9c2; assay: Cardioprotective activity against rat H9c2 cells assessed as reduction in H2O2-induced cell death at 10 uM incubated for 24 hrs followed by H2O2 stimulation and measured after 2 hrs by MTT assay; type: functional, cell-based; outline: as §1
# [4] = molecular target: T1, Nuclear factor erythroid 2-related factor 2 (Rattus norvegicus) (UniProt O54968); assay: Activation of Nrf2 in rat H9c2 cells assessed as induction of Nrf2 nuclear translocation at 10 uM incubated for 24 hrs followed by H2O2 stimulation and measured after 2 hrs by Western blot analysis; type: cell-based
# T1 sequence (whole entry): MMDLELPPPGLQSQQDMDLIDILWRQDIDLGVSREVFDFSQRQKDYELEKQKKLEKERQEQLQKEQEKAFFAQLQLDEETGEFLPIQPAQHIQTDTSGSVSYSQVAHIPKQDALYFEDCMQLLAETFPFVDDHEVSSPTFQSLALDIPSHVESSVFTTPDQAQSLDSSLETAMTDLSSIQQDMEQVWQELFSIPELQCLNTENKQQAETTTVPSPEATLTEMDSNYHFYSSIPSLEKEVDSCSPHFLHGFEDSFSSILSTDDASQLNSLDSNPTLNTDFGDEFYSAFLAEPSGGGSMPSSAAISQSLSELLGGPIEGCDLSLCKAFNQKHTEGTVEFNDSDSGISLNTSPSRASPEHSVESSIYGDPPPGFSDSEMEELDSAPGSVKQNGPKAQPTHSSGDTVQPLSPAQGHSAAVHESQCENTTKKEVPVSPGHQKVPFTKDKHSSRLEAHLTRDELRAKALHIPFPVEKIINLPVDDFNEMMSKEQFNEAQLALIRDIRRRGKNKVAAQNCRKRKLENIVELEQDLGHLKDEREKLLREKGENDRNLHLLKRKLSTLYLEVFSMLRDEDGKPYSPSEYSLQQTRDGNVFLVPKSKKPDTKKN
# [5] = molecular target: T1, Nuclear factor erythroid 2-related factor 2 (Rattus norvegicus); assay: Activation of Nrf2 in rat H9c2 cells assessed as upregulation of HO1 at 10 uM incubated for 24 hrs followed by H2O2 stimulation and measured after 2 hrs by Western blot analysis; type: cell-based
# [6] = molecular target: T1, Nuclear factor erythroid 2-related factor 2 (Rattus norvegicus); assay: Activation of Nrf2 in rat H9c2 cells assessed as upregulation of NQO1 at 10 uM incubated for 24 hrs followed by H2O2 stimulation and measured after 2 hrs by Western blot analysis; type: cell-based
# [7] = tested on: H9c2; assay: Cytotoxicity against rat H9c2 cells assessed as reduction in cell viability at 0.1 to 100 uM incubated for 24 hrs by MTT assay; type: cell-based; conditions: h9c2, 24 h
# Outline: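 H9c2 cells were seeded at 5×10^3 cells/well, attached overnight and given compound at 0.1, 1, 10 or 100 µM for 24 h, with 0.01% DMSO medium as control. Compounds were DMSO stocks diluted in medium. MTT (4 mg/mL, 4 h, 37 °C) was read at OD 490 nm after DMSO solubilisation. Viability is % of control, from three experiments.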
# [8] = tested on: H9c2; assay: Cardioprotective activity against rat H9c2 cells assessed as reduction in H2O2-induced cell death at 5 uM incubated for 24 hrs followed by H2O2 stimulation and measured after 2 hrs by MTT assay; type: functional, cell-based; outline: as §1
# [9] = tested on: H9c2; assay: Cardioprotective activity against rat H9c2 cells assessed as reduction in H2O2-induced LDH release at 10 uM incubated for 24 hrs followed by H2O2 stimulation and measured after 2 hrs by LDH release assay; type: functional, cell-based
# Outline: (§2)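 Cells were cultured in DMEM/F12 with 10% FBS and serum-starved, then pre-incubated 24 h with compound at 10 or 20 µM before 2 h with 250 µM H2O2. LDH release rate was measured with a cytotoxicity detection kit by absorbance at 490 nm. Three independent experiments, mean ± SD, one-way ANOVA with Tukey test.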
# [10] = tested on: H9c2; assay: Cardioprotective activity against rat H9c2 cells assessed as reduction in H2O2-induced LDH release at 20 uM incubated for 24 hrs followed by H2O2 stimulation and measured after 2 hrs by LDH release assay; type: functional, cell-based; outline: as §2
# [11] = tested on: H9c2; assay: Increase in H2O2-induced Nrf2 expression in rat H9c2 cells at 20 uM incubated for 24 hrs followed by H2O2 stimulation and measured after 2 hrs by Western blot analysis; type: functional, cell-based
# Outline: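 Pretreatment was 20 µM for 24 h, then 250 µM H2O2 for 2 h. Cytoplasmic and nuclear fractions were extracted for Western blot: 5% milk/TBS-0.1% Tween blocking 2 h, primary antibodies overnight at 4 °C, HRP anti-rabbit secondary (1:5000) 2 h. Signals were normalised to Lamin B1 (nuclear) or GAPDH (cytoplasmic), n=3, mean ± SD.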
# [12] = tested on: H9c2; assay: Inhibition of H2O2-induced ROS accumulation in rat H9c2 cells at 10 uM incubated for 24 hrs followed by H2O2 stimulation and measured after 2 hrs by DHE staining based fluorescence microscopy; type: functional, cell-based
# Outline: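 H9c2 cells at 2.5×10^5 cells/well attached overnight, were preincubated 24 h with 10 µM, then given H2O2 (250 µM) for 2 h. Dihydroethidium (5 µM) was loaded for 30 min at 37 °C. Ethidium fluorescence (ex 488/em […] nm) was imaged by fluorescence microscopy at 200×.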
# [13] = molecular target: T1, Nuclear factor erythroid 2-related factor 2 (Rattus norvegicus); assay: Activation of Nrf2 in rat H9c2 cells assessed as induction of Nrf2 nuclear translocation incubated for 24 hrs followed by H2O2 stimulation and measured after 2 hrs by Western blot analysis; type: cell-based
# [14] = molecular target: T1, Nuclear factor erythroid 2-related factor 2 (Rattus norvegicus); assay: Activation of Nrf2 in rat H9c2 cells assessed as upregulation of HO1 incubated for 24 hrs followed by H2O2 stimulation and measured after 2 hrs by Western blot analysis; type: cell-based
# [15] = molecular target: T1, Nuclear factor erythroid 2-related factor 2 (Rattus norvegicus); assay: Activation of Nrf2 in rat H9c2 cells assessed as upregulation of NQO1 incubated for 24 hrs followed by H2O2 stimulation and measured after 2 hrs by Western blot analysis; type: cell-based
smiles,measurement,setting,value
CC(C)(C)c1cccc2c1OS(=O)(=O)N=C2,Activity,[1],inactive
Cc1ccc2c(c1)OS(=O)(=O)N=C2,Activity,[1],Active
O=S1(=O)N=Cc2ccccc2O1,Activity,[1],Active
O=S1(=O)N=Cc2cccc(F)c2O1,Activity,[1],Active
Cc1ccc2c(c1)C=NS(=O)(=O)O2,Activity,[1],Active
O=S1(=O)N=Cc2cc(Cl)ccc2O1,Activity,[1],Active
O=c1cc(-c2ccc(O)c(O)c2)oc2cc(O)cc(O)c12,Activity,[1],Active
same,Activity,[2],inactive
same,Activity,[3],Active
same,Activity,[4],Active
same,Activity,[5],Active
same,Activity,[6],Active
O=S1(=O)N=Cc2ccc(Cl)cc2O1,Activity,[1],Active
same,Activity,[7],Non-Toxic
same,Activity,[2],inactive
same,Activity,[8],Active
same,Activity,[3],Active
same,Activity,[9],Active
same,Activity,[10],Active
same,Activity,[11],Active
same,inhibition,[12],Active
same,Activity,[13],Dose-dependent effect
same,Activity,[14],Dose-dependent effect
same,Activity,[15],Dose-dependent effect
same,Activity,[4],Active
same,Activity,[5],Active
same,Activity,[6],Active
O=S1(=O)N=Cc2c(ccc3ccccc23)O1,Activity,[1],Active
O=S1(=O)N=Cc2cccc(Cl)c2O1,Activity,[1],Active
O=S1(=O)N=Cc2cc(Br)ccc2O1,Activity,[1],Active
same,Activity,[7],Non-Toxic
same,Activity,[2],inactive
same,Activity,[3],Active
same,Activity,[9],inactive
same,Activity,[10],Active
O=S1(=O)N=Cc2ccc(F)cc2O1,Activity,[1],Active
same,Activity,[7],Non-Toxic
same,Activity,[2],inactive
same,Activity,[3],Active
same,Activity,[9],inactive
same,Activity,[10],Active
COc1ccc2c(c1)OS(=O)(=O)N=C2,Activity,[1],Active
COc1ccc2c(c1)C=NS(=O)(=O)O2,Activity,[1],Active
COc1cccc2c1OS(=O)(=O)N=C2,Activity,[1],Active
O=S1(=O)N=Cc2c(F)cccc2O1,Activity,[1],Active
CCN(CC)c1ccc2c(c1)OS(=O)(=O)N=C2,Activity,[1],Active

# — ChEMBL document CHEMBL4312000, “Discovery of coumarin-derived imino sulfonates as a novel class of potential cardioprotective agents” (Eur J Med Chem, 2019)
